From ChEMBL document CHEMBL4004801, “Bioactive Constituents from the Termite Nest-Derived Medicinal Fungus Xylaria nigripes” (J Nat Prod, 2017)

Experiments:
BV-2 [1] = assay: Inhibition of LPS-induced nitric oxide production in mouse BV2 cells pretreated for 30 mins followed by LPS-stimulation after 24 hrs by Griess assay; format: functional, cell-based
Method in brief: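 BV2 cells seeded at 5 × 10^5 per well for 16 h, then moved to phenol red-free DMEM. Cells pretreated 30 min with vehicle or compound (2, 10, 20, 40 μM), then given LPS 150 ng/mL for 24 h. Supernatant nitrate reduced with nitrate reductase and cofactors for 1 h at RT in the dark. Griess A and B added for 20 min, then A550 read. Nitrite obtained by regression against NaNO2 standards, and IC50 derived. Curcumin used as positive control.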

BV-2 [2] = assay: Inhibition of LPS-induced COX-2 expression in mouse BV2 cells at 20 uM pretreated for 15 mins followed by LPS-stimulation after 24 hrs by western blot analysis relative to control; format: functional
Method in brief: (§1)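 BV-2 cells at 80% confluence, serum-free medium for 24 h. Cells given DMSO or compound, then LPS 150 ng/mL for 24 h. Lysate supernatants run on SDS-PAGE, blotted to PVDF, probed with anti-COX-2 or anti-iNOS and HRP secondary, detected by ECL. Protein levels expressed as fold of control. Mean ± SD of three experiments.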

BV-2 [3] = assay: Inhibition of LPS-induced iNOS expression in mouse BV2 cells at 20 uM pretreated for 15 mins followed by LPS-stimulation after 24 hrs by western blot analysis relative to control; format: functional; method in brief: as §1
[4] = Cytotoxicity against mouse BV2 cells assessed as cell viability at 20 uM after 24 hrs by MTT assay relative to control; format: cell-based, BV-2; conditions: read-out: Activity
Method in brief: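 BV-2 cells grown in DMEM with 10% heat-inactivated FBS at 37 °C under 5% CO2. Medium switched to 0.5% FBS at 85% confluence before treatment. Viability measured after 24 h compound exposure by colorimetric MTT reduction. Mean ± SD of three individual experiments.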

BV-2 [5] = assay: Inhibition of LPS-induced iNOS expression in mouse BV2 cells pretreated for 15 mins followed by LPS-stimulation after 24 hrs by western blot analysis; format: functional, cell-based
Method in brief: (§2)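 Western blot in BV-2 microglia after serum-free conditioning for 24 h. Compound given at 2, 5, 10 and 20 μM, then LPS 150 ng/mL for 24 h. iNOS and COX-2 detected by ECL and expressed relative to control. IC50 calculated from the concentration–response data.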

BV-2 [6] = assay: Inhibition of LPS-induced COX-2 expression in mouse BV2 cells pretreated for 15 mins followed by LPS-stimulation after 24 hrs by western blot analysis; format: functional, cell-based; method in brief: as §2

| SMILES | fold change (FC) (BV-2 [2]) | fold change (FC) (BV-2 [3]) | viability at 24 h, 20 µM [4] [%] | other results |
| --- | --- | --- | --- | --- |
| COc1cc(/C=C/C(=O)CC(=O)/C=C/c2ccc(O)c(OC)c2)ccc1O [CURCUMIN] | – | – | – | IC50 (BV-2 [1]): 4.5 µM |
| C=C(CO)C1=C[C@@]2(C)C(=CC1=O)CCC[C@@H]2C | 3.7 | 3.6 | 73.8 | – |
| C=C(C)[C@@H]1Cc2cc(CO)ccc2O1 | 2.4 | 1.9 | 85.9 | IC50 (BV-2 [5]): 11.6 µM; inhibition (BV-2 [5]): Dose-dependent effect; IC50 (BV-2 [1]): 33.8 µM; IC50 (BV-2 [6]): 12.7 µM; inhibition (BV-2 [6]): Dose-dependent effect |
| C=C(C)[C@@H]1Cc2cc(C=O)ccc2O1 | 4.2 | 3 | – | – |
| CCCCC1OC(=O)c2c(O)cccc21 (configuration not stated) | 6.5 | 4.3 | – | – |
| C=C(C=O)[C@@H]1C[C@@]2(C)C(=CC1=O)CCC[C@@H]2C | – | – | 46.1 | – |
| C=C(C=O)[C@@H]1C[C@@]2(C)C(=C[C@H]1O)CCC[C@@H]2C | – | – | 44.6 | – |
| C=C1CO[C@@H]2C=C3CCC[C@H](C)[C@@]3(C)C[C@@]12O | 2.1 | 1.8 | 87.7 | IC50 (BV-2 [5]): 8.1 µM; inhibition (BV-2 [5]): Dose-dependent effect; IC50 (BV-2 [1]): 21.7 µM; inhibition (BV-2 [1]): Dose-dependent effect; IC50 (BV-2 [6]): 16.6 µM; inhibition (BV-2 [6]): Dose-dependent effect |
| CC1=C2[C@@H](C=C3C=CC[C@H](C)[C@@]3(C)[C@H]2O)OC1=O | 4.9 | 4.5 | 79.3 | – |
| O=C1C[C@H](O)Cc2cc(O)cc(O)c21 | 4.9 | 2.9 | – | – |
| CC1=C2[C@@H](C=C3CCC[C@H](C)[C@@]3(C)[C@H]2O)OC1=O | 6.4 | 3.2 | 90.2 | – |
| CCCCCc1cccc(O)c1CO | 5.6 | 3.4 | – | – |
